Screening results as filed in PubChem BioAssay.
Shown are actives, neighbours in structure and some others; about 1.6% of the full set was active somewhere.
TNF necrop inh = inhibitors of TNF-alpha induced necroptosis in Jurkat FADD-/- cells | AID 463075 | Jurkat FADD-/- TNF necroptosis rescue, ATP luminescence, 24 h; 0 = TNF only, 100 = no-TNF cells | activation (protection from cell death), % at 10 µM | 220,000 compounds, 0.068% hits;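 active = activation, meaning protection from cell death, of at least 50% relative to plate controls; inactive = activation below 50%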;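 note: necroptosis triggered by 40 ng/mL TNF-alpha added together with compound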
zVAD death inh = L929 zVAD cell death inhibition | L929 zVAD necroptosis rescue, ATP luminescence, 24 h; with zVAD 60 µM | viability rescue, % at 10 µM | 220,000 compounds, 0.38% hits | AID 1377;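 active = activation, scaled between plate controls, above about 75%, limit read from the data; inactive = activation under that limit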;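 note: 0% = zVAD with DMSO and 100% = DMSO alone without zVAD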
Pf gamet viab = P. falciparum stage V gametocyte viability inhibition. P. falciparum stage V gametocytes, ATP luminescence, 24 h. inhibition, % at 10.9 µM. 150,000 compounds, 0.065% hits;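 active = inhibition above the mean plus 3 SD of compounds within the control limits, set per campaign, cut at about 38% in these data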;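 note: 0% = DMSO wells and 100% = medium only without gametocytes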
Wee1 degr inh = inhibitors of human Wee1 degradation | P30291 | HeLa Luc-Wee1K328M stability, luciferase luminescence; 100% = proteasome inhibitor MG132 effect | reporter increase, % at 5 µM | 220,000 compounds, 1.2% hits;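 active = activation above the mean of all tested compounds plus 3 SD, set per screening run, cut at about 8.8% in these data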;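 note: cells exposed to compound for 20 h before luminescence read; 0% = DMSO alone and 100% = MG132 at 30 µM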
Mdm2 ligase inh = Mdm2 E3 ligase (human) inhibition; Q00987; cell-based MDM2 ubiquitination luciferase reporter, 2 h; 0 = plate control, 100 = twice control, blank-subtracted; signal enhancement, % at 5 µM; 210,000 compounds, 0.11% hits; AID 1230;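 active = signal enhancement of 30% or more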;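 note: luminescence tracks abundance of the self-degrading MDM2-luciferase fusion protein; higher signal means inhibition of MDM2 E3 ligase activity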
Target sequence (Q00987 whole entry, looked up, the tested form may be a part): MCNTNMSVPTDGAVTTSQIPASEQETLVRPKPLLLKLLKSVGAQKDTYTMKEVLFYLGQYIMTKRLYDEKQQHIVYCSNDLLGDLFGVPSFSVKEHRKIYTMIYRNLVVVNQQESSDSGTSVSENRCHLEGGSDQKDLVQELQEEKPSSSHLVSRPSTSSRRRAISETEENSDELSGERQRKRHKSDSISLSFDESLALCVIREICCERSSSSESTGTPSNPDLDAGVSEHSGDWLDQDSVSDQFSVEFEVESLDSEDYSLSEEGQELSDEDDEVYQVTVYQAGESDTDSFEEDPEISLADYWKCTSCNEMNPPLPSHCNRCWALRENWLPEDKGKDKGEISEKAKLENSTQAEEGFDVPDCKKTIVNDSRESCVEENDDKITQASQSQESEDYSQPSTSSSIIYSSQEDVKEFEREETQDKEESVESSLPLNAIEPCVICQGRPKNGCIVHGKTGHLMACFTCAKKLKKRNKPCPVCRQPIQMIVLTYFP
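System: stable MDM2–luciferase fusion reporter cells / Input: 2000 cells seeded into each well / Schedule: 4 h settle plus 2 h compound, 37 °C / Compound: single-point 5 µM / Buffer or medium: cells held in DMEM / Benchmarks: control and blank well means / Evaluation: percent signal gain over controls, blank-subtracted / Measured by: luciferase luminescence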
An asterisk follows results filed as active; ! = not active in a repeat.

`Cc1ccc(NC(=O)Cn2cnc3c(cnn3C(C)(C)C)c2=O)cc1` gave TNF necrop inh 2.4, zVAD death inh 84.5*, Wee1 degr inh -2.6 and Mdm2 ligase inh -18.3.
COC(=O)c1ccc(NC(=O)CNC(=O)C2CCCCC2)c(C)c1 was read as TNF necrop inh -0.1, zVAD death inh 0.1, Wee1 degr inh 10.2* and Mdm2 ligase inh -10.3.
Screening COc1ccc(/C=C/C(=O)c2ccoc2)cc1 returned TNF necrop inh 3.6, zVAD death inh 0.2, Wee1 degr inh 12.7* and Mdm2 ligase inh -11.7.
For Cc1cc(OCC(=O)Nc2cnn(CCCC(=O)O)c2)ccc1[N+](=O)[O-] the results were TNF necrop inh -0.9, zVAD death inh -0.6, Pf gamet viab -16.0, Wee1 degr inh 3.2 and Mdm2 ligase inh -24.1.
O=C(Nc1ccc(Cl)cc1)c1ccc(CN2CCc3ccccc3C2)cc1 was read as Pf gamet viab -1.7.
For O=C(NCCCCNC(=O)C1CCCC1)C1CCCC1 the results were TNF necrop inh -0.7, zVAD death inh 0.2, Wee1 degr inh -0.8 and Mdm2 ligase inh -16.9.
`CC(C)Oc1ccc(CNC(=S)N/N=C/c2cccnc2)cc1` gave TNF necrop inh -3.1, zVAD death inh -0.2, Wee1 degr inh 9.2* and Mdm2 ligase inh -16.9.
`COc1cc2cc(CN(C(=O)NC3CCCCC3)C3CCCC3)c(=O)[nH]c2cc1OC` gave TNF necrop inh 2.4, zVAD death inh 0.4, Wee1 degr inh 8.8* and Mdm2 ligase inh -4.4.
For O=c1c(-c2nc3ccccc3s2)cccn1Cc1ccccc1 the results were TNF necrop inh 0.4, zVAD death inh 0.4, Pf gamet viab -12.4, Wee1 degr inh 9.0* and Mdm2 ligase inh -24.5.
`O=C1CC(c2ccccc2)CC(O)=C1C=NCc1ccccc1Cl` (centres undefined) gave TNF necrop inh -9.8, zVAD death inh 1.9, Wee1 degr inh 9.3* and Mdm2 ligase inh -1.7.
`COc1ccc(NC(=O)c2onc(C)c2Cl)cc1OC` gave TNF necrop inh 0.9, zVAD death inh 3.5, Wee1 degr inh 0.0 and Mdm2 ligase inh -11.6.
For CC(C)c1ccc2c(c1)C1(NN=C(c3ccccc3)S1)C(=O)N2 (centres undefined) the results were TNF necrop inh -10.5, zVAD death inh 1.2, Wee1 degr inh -0.2 and Mdm2 ligase inh 45.2*.
For Nc1ccc(N2CCCCC2)c(S(=O)(=O)Nc2ccccc2Cl)c1 the results were TNF necrop inh 1.2, zVAD death inh -0.4, Pf gamet viab 5.3, Wee1 degr inh -1.8 and Mdm2 ligase inh -9.7.
COc1ccc(C(=O)Nc2nc(N)n(-c3ccccc3)n2)cc1 was read as TNF necrop inh -4.4, Pf gamet viab -14.2, Wee1 degr inh 0.6 and Mdm2 ligase inh -3.3.
`N#C/C(=C(/O)COC(=O)c1ccc(O)cc1)c1nc2ccccc2[nH]1` gave TNF necrop inh 3.6, zVAD death inh 3.0, Pf gamet viab -24.0, Wee1 degr inh 8.9* and Mdm2 ligase inh -28.1.
`O=C(O)Cn1cnc2ccccc2c1=O` gave TNF necrop inh 0.5, zVAD death inh -0.9, Wee1 degr inh 9.6* and Mdm2 ligase inh -6.5.
C/C(=N\N=C(N)N)c1ccc(Cl)c(Cl)c1 was read as TNF necrop inh -2.4, zVAD death inh 2.0, Pf gamet viab -4.5, Wee1 degr inh -0.3 and Mdm2 ligase inh -23.1.
For Cc1nnc(SCC(=O)NCc2ccc3c(c2)OCO3)s1 the results were TNF necrop inh -1.0, zVAD death inh -0.3, Pf gamet viab -9.9, Wee1 degr inh 9.5* and Mdm2 ligase inh 2.6.
`c1ccc(-c2nc(NCc3ccco3)c3ccccc3n2)nc1` gave TNF necrop inh -7.6, zVAD death inh 17.9, Pf gamet viab -35.3, Wee1 degr inh 1.5 and Mdm2 ligase inh -16.4.
For CCOC(=O)c1c(NC(=O)c2ccc(C)cc2)sc2c1CC(C)(C)OC2 the results were TNF necrop inh -0.1, zVAD death inh 1.3, Pf gamet viab 16.9, Wee1 degr inh 1.2 and Mdm2 ligase inh -11.6.
For CCNc1nc(N)c(C(=O)c2ccc(Cl)s2)s1 the results were TNF necrop inh 5.3, zVAD death inh 0.2, Wee1 degr inh 10.3* and Mdm2 ligase inh -33.8.
For CCCC(=O)Nc1c(-c2ccc(OC)cc2)c(=O)c2ccccc2n1C the results were TNF necrop inh -0.6, zVAD death inh -0.4, Wee1 degr inh 1.2 and Mdm2 ligase inh -0.2.
O=[N+]([O-])c1cccc(-n2cccc2/C=N/Nc2nc(N3CCCCC3)nc(N3CCCCC3)n2)c1 was read as TNF necrop inh 1.5, zVAD death inh 0.2, Pf gamet viab 2.7, Wee1 degr inh -0.5 and Mdm2 ligase inh -8.3.
For NC(=O)CNC(=O)c1ccc(Cl)cc1 the results were TNF necrop inh 0.9, zVAD death inh 1.0, Pf gamet viab 1.0, Wee1 degr inh 9.1* and Mdm2 ligase inh -8.6.
Cc1cc(C(=O)Nc2cccc3ccccc23)n(-c2ccccc2)n1 was read as TNF necrop inh 0.6, zVAD death inh -0.4, Pf gamet viab -7.6, Wee1 degr inh 5.3 and Mdm2 ligase inh 41.6*.
O=C1CC(c2ccccc2)CC(O)=C1C=Nc1ccc(O)cc1 (centres undefined) was read as TNF necrop inh -3.5, zVAD death inh 0.0, Pf gamet viab -14.4, Wee1 degr inh -1.4 and Mdm2 ligase inh 2.3.
Screening COCn1c(-c2ccc(OC)cc2)nc2ccccc21 returned TNF necrop inh -2.1, zVAD death inh 0.0, Wee1 degr inh 9.2* and Mdm2 ligase inh 2.3.
O=[N+]([O-])c1ccc2[nH]nc(-c3ccccc3)c2c1 was read as TNF necrop inh 0.6, zVAD death inh 32.9, Pf gamet viab -10.1, Wee1 degr inh 8.9* and Mdm2 ligase inh -0.4.
Screening Cn1nnnc1SCC(=O)Nc1cc(C(C)(C)C)nn1-c1ccccc1 returned TNF necrop inh 1.0, zVAD death inh 0.5, Wee1 degr inh -0.1 and Mdm2 ligase inh -16.7.
For Cc1nc([N+](=O)[O-])c(C(=O)O)n1C the results were TNF necrop inh 1.4, zVAD death inh 0.8, Pf gamet viab -29.1, Wee1 degr inh -2.5 and Mdm2 ligase inh -8.1.
CC1CCCN(C(=O)CCCn2c(=S)[nH]c3ccccc3c2=O)C1 (centres undefined) was read as TNF necrop inh 2.8, zVAD death inh -0.1, Pf gamet viab -29.6, Wee1 degr inh 9.7* and Mdm2 ligase inh 14.1.
Screening Cc1ccc(CC(=O)Nc2ncc([N+](=O)[O-])s2)cc1 returned TNF necrop inh 77.4*, zVAD death inh 1.6, Pf gamet viab -20.1, Wee1 degr inh 2.7 and Mdm2 ligase inh -12.5.
O=C(NC1=NCCS1)c1nc(-c2ccccc2)n(-c2ccccc2)n1 was read as TNF necrop inh -0.9, zVAD death inh 0.1, Pf gamet viab -14.2, Wee1 degr inh 5.1 and Mdm2 ligase inh -5.7.
